Experimental data from PubChem BioAssay AID686992 (Broad Institute, 2013).
Where “and” joins values, the source holds several entries; their conditions need not be identical. Equal entries are not always repeated. Screen size: about 260,000 compounds; about 960 (0.37%) were called active.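 Rule for the calls: active = mean E-selectin-positive cell signal at least 10% of the positive control, reached in at least 60% of replicates, without over 20% cell loss; inconclusive = no rule given, readout overlaps actives, possibly toxicity-flagged; inactive = the rest, including those meeting only one limit.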 Many of the other results were omitted from the sample, so actives are more common in it than they were.

Target: E-selectin (Homo sapiens) (UniProt P16581)
Sequence (P16581 whole entry, looked up): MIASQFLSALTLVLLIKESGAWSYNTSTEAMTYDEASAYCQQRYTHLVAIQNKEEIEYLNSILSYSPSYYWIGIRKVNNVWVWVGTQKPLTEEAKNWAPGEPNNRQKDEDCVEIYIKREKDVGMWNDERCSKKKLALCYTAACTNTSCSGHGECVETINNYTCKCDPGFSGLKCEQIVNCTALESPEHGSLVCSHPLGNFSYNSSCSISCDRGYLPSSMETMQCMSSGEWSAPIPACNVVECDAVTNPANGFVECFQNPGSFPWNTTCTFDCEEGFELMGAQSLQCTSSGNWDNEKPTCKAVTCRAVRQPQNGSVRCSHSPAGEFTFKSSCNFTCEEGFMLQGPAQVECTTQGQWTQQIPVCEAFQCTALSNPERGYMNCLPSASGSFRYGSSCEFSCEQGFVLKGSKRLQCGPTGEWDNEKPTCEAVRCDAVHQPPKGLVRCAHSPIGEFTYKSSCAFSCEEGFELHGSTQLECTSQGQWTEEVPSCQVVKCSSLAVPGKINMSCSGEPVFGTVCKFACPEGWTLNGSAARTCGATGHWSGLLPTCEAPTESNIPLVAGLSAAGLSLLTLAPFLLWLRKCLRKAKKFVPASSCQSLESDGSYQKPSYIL
Test: E-selectin induction in HUVECs, primary screen, imaging, HUVEC, immunofluorescence imaging, single point (AID 686992);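 note: measured in HUVEC primary endothelial cells; signal is the percent of cells scored E-selectin positive by PE staining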
Conditions: at 7.58 µM, active compounds read high, normalized: neutral wells 0, TNF-alpha wells 100
Method in brief: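 Test system: HUVEC | Signal: Immunofluorescence imaging | Read-out: Percent E-selectin-positive cells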

Row | SMILES | activation
1 | O=C(c1ccccn1)N1CC2(C1)[C@@H](c1ccccc1)[C@@H](CO)N2C(=O)C1CCCCC1 | 1.98% (inactive)
2 | COc1ccc(S(=O)(=O)NCC(=O)NCc2cc(=O)n(C)c(=O)n2C)cc1F | 79.6% (active)
3 | C[C@H]1CN([C@@H](C)CO)C(=O)Cc2cc(NC(=O)C3CC3)ccc2O[C@@H]1CN(C)S(=O)(=O)c1cccs1 | 55.7% (active)
4 | CCCc1ccc(S(=O)(=O)N2CCN(C(=O)c3cc(C)on3)CC2)cc1 | -0.187% (inactive)
5 | C[C@@H]1CN([C@@H](C)CO)C(=O)Cc2cc(NC(=O)NC3CCCCC3)ccc2O[C@H]1CN(C)C(=O)Nc1ccc(C(F)(F)F)cc1 | 0.389% (inactive)
6 | CN(C)C(=O)c1ccc(-c2ccccc2[C@H]2[C@@H](CO)N(C(=O)C3CCCCC3)[C@H]2C#N)cc1 | 0.141% (inactive)
7 | CC(C)NC(=O)Nc1ccc2c(c1)C(=O)N([C@@H](C)CO)C[C@@H](C)[C@H](CN(C)Cc1ccc(-c3ccccc3)cc1)O2 | 0.764% (inactive)
8 | Cc1cnc(CN(C)C(=O)CC2C(=O)NCCN2Cc2cccc(F)c2F)[nH]1 (stereo not drawn) | -0.473% (inactive)
9 | O=C(c1cccnc1)N1C[C@@H]2[C@H](c3ccccc31)[C@@H](CO)N2C(=O)Nc1ccc(F)cc1 | 0.778% (inactive)
10 | CC(C)C(c1nnnn1C1CCCCC1)N1CCN(C(=O)c2ccco2)CC1 (stereo not drawn) | 39.5% (active)
11 | COc1cccc(C(=O)Nc2ccc3nc4n(c(=O)c3c2)CCCCC4)c1 | 0.059% (inactive)
12 | CC(C)NC(=O)Nc1ccc2c(c1)C(=O)N([C@@H](C)CO)C[C@@H](C)[C@H](CN(C)Cc1ccc(C(=O)O)cc1)O2 | 56.9% (active)
13 | O=S(=O)(NCC1CC1)c1ccc(F)c(Cl)c1 | -0.0605% (inactive)
14 | Cc1cc(S(=O)(=O)c2cc3ccc(O)c(C)c3oc2=O)ccc1F | 69.9% (active)
15 | COCCCNC(=O)C[C@H]1C[C@@]2(C(=O)OC)C(=C[C@H](C(C)(C)C)O[C@@H]2C)N(Cc2ccc3c(c2)OCO3)C1=O | -0.0885% (inactive)
16 | COc1ccc(C(=O)Nc2ccccc2C(=O)N2CCN(c3ccccc3)CC2)cc1 | 0.169% (inactive)
17 | COc1ccc(NC(=O)CCCOc2ccc(C(C)=O)cc2)cc1S(=O)(=O)N1CCCCC1 | -6.06% (inactive)
18 | C[C@@H]1CN([C@H](C)CO)C(=O)c2cc(NC(=O)Nc3ccc4c(c3)OCO4)ccc2O[C@@H]1CN(C)Cc1ccc(C(F)(F)F)cc1 | 0.0795% (inactive)
19 | C[C@@H]1CN([C@H](C)CO)C(=O)Cc2cc(NC(=O)Cc3cn(C)c4ccccc34)ccc2O[C@@H]1CN(C)Cc1ccc(C(F)(F)F)cc1 | 275% (active)
20 | CCOc1ccc(NC(=O)CC2C(=O)N(c3ccccc3)C(=O)N2CCOC)cc1 (stereo not drawn) | -0.224% (inactive)
21 | CN(Cc1cccc2ncccc12)C(=O)CC1C(=O)NCCN1Cc1ccc(F)cc1 (stereo not drawn) | 365% (active)
22 | CC(=O)N1C[C@@H](CO)[C@@H](N(C)C(=O)C(C)(C)C)C[C@H]1c1ccccc1Br | -0.326% (inactive)
23 | COc1ccc(C2/C=C\CN(CC(C)C)CC(=O)N2Cc2ccc(F)cc2)cc1 (stereo not drawn) | -0.215% (inactive)

Row | SMILES | activation
24 | CO[C@H]1CN(C)C(=O)c2ccc(NC(C)=O)cc2OC[C@@H](C)N(C(=O)c2ccncc2)C[C@@H]1C | 0.486% (inactive)
25 | C[C@@H]1CN([C@H](C)CO)C(=O)c2cccc(NC(=O)Nc3ccccc3)c2O[C@@H]1CN(C)C(=O)NC1CCCCC1 | 0.168% (inactive)
26 | Cc1nc(-c2ccc(F)cc2)c(CC(=O)N2CCN(S(=O)(=O)c3ccc(F)cc3)CC2)s1 | -0.541% (inactive)
27 | O=C(Nc1ccc(Br)cc1)c1cc(S(=O)(=O)Nc2ccccn2)ccc1Cl | 0.225% (inactive)
28 | CCC(C)CN1C(=O)CSCC1(C)C(=O)NCc1ccccc1 (stereo not drawn) | 0.0415% (inactive)
29 | COc1cccc(-c2ccc3c(c2)N(Cc2ccccc2OC)C(=O)C(C)S3)c1 (stereo not drawn) | -0.102% (inactive)
30 | CN[C@H]1C[C@H]2c3cc(Oc4ccccc4C)ccc3CCN2C(=O)[C@H]1[C@H](C)O | -1.54% (inactive)
31 | Cc1ccc(S(=O)(=O)N(C)C[C@@H]2Oc3c(NC(=O)Nc4ccccc4)cccc3C(=O)N([C@H](C)CO)C[C@H]2C)cc1 | 0.069% (inactive)
32 | Cc1nc(CN(C)C(=O)CC2C(=O)NCCN2Cc2ccc(F)cc2)cs1 (stereo not drawn) | -0.598% (inactive)
33 | COC(=O)N1Cc2ccnnc2CC1c1ccccc1Br (stereo not drawn) | -0.184% (inactive)
34 | CC(C)(C)OC(=O)N[C@H](C(=O)OC(C)(C)C)c1ccc(Br)cc1 | 0.0795% (inactive)
35 | COc1ccc(C2/C(=C(/O)c3ccccc3)C(=O)C(=O)N2C)c(OC)c1 (stereo not drawn) | 0.122% (inactive)
36 | C[C@H](CO)N1C[C@H](C)[C@@H](CN(C)S(=O)(=O)c2ccc(F)cc2)Oc2c(NC(=O)Nc3ccccc3)cccc2C1=O | 0.238% (inactive) and 0.231% (inactive)
37 | C/C=C/c1cnc2c(c1)C(=O)N([C@@H](C)CO)C[C@H](C)[C@@H](CN(C)C(=O)C1CC1)O2 | 0.382% (inactive)
38 | O=C(C[C@H]1CC[C@@H]2[C@H](COC[C@H](O)CN2CCC(F)(F)F)O1)NCC1CC1 | -0.0615% (inactive)
39 | CCOC(=O)C1CCN(C(=O)c2ccc3c(=O)n4nc(Nc5ccccc5CC)sc4nc3c2)CC1 | -0.0345% (inactive)
40 | Cc1nc(N2CCC(C)CC2)c2c(C)c(C(=O)Nc3cc(F)ccc3C)sc2n1 | 0.651% (inactive)
41 | Cc1ccc(C(=O)NCC(=O)NCc2cc(=O)n(C)c(=O)n2C)cc1 | 0.0495% (inactive)
42 | COC(=O)C(C)NC(=O)COc1ccc2ccccc2c1 (stereo not drawn) | 0.228% (inactive)
43 | C[C@H]1CN([C@@H](C)CO)C(=O)Cc2cc(NS(C)(=O)=O)ccc2O[C@@H]1CN(C)S(=O)(=O)c1cccs1 | -0.124% (inactive)
44 | CCOC(=O)C1C(C)C(C(C)(C)C)N(S(=O)(=O)c2ccc(C)cc2)C1c1ccccc1 (stereo not drawn) | -0.306% (inactive)
45 | C[C@@H]1CN([C@@H](C)CO)C(=O)Cc2cc(NC(=O)CCC(F)(F)F)ccc2O[C@@H]1CN(C)C(=O)Nc1cccc2ccccc12 | 0.23% (inactive)
46 | COC(=O)C[C@H]1CC[C@H]2[C@@H](COc3ccc(NC(=O)C4CC4)cc3C(=O)N2C)O1 | 84.9% (active)

Row | SMILES | activation
47 | O=C(c1ccc(F)cc1)N1CC(=O)N2[C@@H](CO)[C@@H](c3ccc(C#Cc4ccc(F)cc4)cc3)[C@@H]2C1 | -0.811% (inactive)
48 | Nc1nc2c(ncn2[C@@H]2O[C@H](C(=O)N[C@@H](Cc3ccccc3)C(=O)NCc3ccccc3)[C@@H](O)[C@H]2O)c(=O)[nH]1 | -0.0025% (inactive)
49 | CC1=C(C(=O)N(C(C)C)C(C)C)CC(CC(=O)NCCCCc2ccccc2)C(=O)N1CCC1=CCCCC1 (stereo not drawn) | 1.3% (inactive)
50 | Cc1ccc(CSc2nc3[nH]ncc3c(=O)[nH]2)cc1 | 92.1% (active)
51 | O=C(NN=Cc1ccco1)C(=O)Nc1ccc(Cl)c([N+](=O)[O-])c1 | -0.0805% (inactive)
52 | C[C@@H]1CN([C@@H](C)CO)C(=O)c2cc(Br)cnc2O[C@@H]1CN(C)C(=O)C1CCCCC1 | -0.284% (inactive) and 0.234% (inactive)
53 | COc1ccc(S(=O)(=O)N(C)C[C@H]2Oc3ccc(NC(=O)Nc4c(C)noc4C)cc3C(=O)N([C@H](C)CO)C[C@H]2C)cc1 | 45.3% (active)
54 | COCC(=O)N1[C@H](C(=O)N2CCN(C)CC2)[C@@H](CO)[C@@H]2Cn3c(ccc(C4=CCCC4)c3=O)[C@@H]21 | 0.129% (inactive)
55 | C[C@@H]1CN([C@@H](C)CO)C(=O)c2cc(-c3ccccc3F)cnc2O[C@@H]1CN(C)Cc1cccc(F)c1 | -0.0955% (inactive)
56 | CC1CC(=O)Nc2ccccc2N1S(=O)(=O)c1cccs1 (stereo not drawn) | 28.3% (active)
57 | CCOCCCn1c(NN)nc2ccccc2c1=O | -0.132% (inactive)
58 | COc1ccc(S(=O)(=O)NCCOc2ccccc2)cc1F | -0.118% (inactive)
59 | CCC(=O)N1CC2(C1)[C@H](c1ccc(-c3ccc(C)cc3)cc1)[C@H](CO)N2S(C)(=O)=O | -0.277% (inactive)
60 | C[C@H](CO)N1C[C@H](C)[C@@H](CN(C)Cc2ccc(C(F)(F)F)cc2)Oc2ccc(NC(=O)CCC(F)(F)F)cc2C1=O | 63.1% (active)
61 | O=C(Nc1ccc(S(=O)(=O)N2CCCCC2)cc1)C1CC(=O)N(c2ccc(F)cc2)C1 (stereo not drawn) | -0.119% (inactive)
62 | C[C@@H]1CN([C@H](C)CO)C(=O)c2cccc(NC(=O)c3cnccn3)c2O[C@@H]1CN(C)Cc1ccncc1 | -11.9% (inactive)
63 | COc1cccc2c1C(=O)c1c(O)c3c(c(O)c1C2=O)CC(O)(C(C)=NNC(=O)c1ccc(Cl)c(Cl)c1)CC3OC1CC(N)C(O)C(C)O1 (stereo not drawn) | 160% (active)
64 | C[C@@H]1CN([C@H](C)CO)C(=O)c2cc(Br)cnc2O[C@@H]1CN(C)C(=O)C1CC1 | 118% (active)
65 | CO[C@@H]1CN(C)C(=O)c2cc(NS(=O)(=O)c3ccc(C)cc3)ccc2OC[C@H](C)N(Cc2nccs2)C[C@@H]1C | -0.0505% (inactive)
66 | COc1ccccc1S(=O)(=O)N[C@@H]1CC[C@H](CCn2cc(C3CCCC3)nn2)O[C@H]1CO | -0.101% (inactive)
67 | CCNS(=O)(=O)c1ccc(CCC(=O)N2CCN(c3cc(Cl)ccc3C)CC2)cc1 | -0.168% (inactive)
68 | CCCCCCN1C[C@H](O)[C@@H](n2cc(C3CC3)nn2)C[C@@H]1c1ccc(Cl)cc1 | -0.106% (inactive)
